Measured values published in ChEMBL document CHEMBL1157908, “Macrocyclic pyridyl polyoxazoles: selective RNA and DNA G-quadruplex ligands as antitumor agents” (J Med Chem, 2010).

Assays:
Nucleic Acid [1] = test: Thermal stabilization of […] poly(rA).poly(rU) duplex RNA assessed as change in transition temperature at 15 uM after 4 hrs by temperature-dependent spectrophotometry in presence of 150 mM K+ ions; format: nucleic-acid assay
Nucleic Acid [2] = test: Thermal stabilization of Salmon testes duplex DNA assessed as change in transition temperature at 15 uM after 4 hrs by temperature-dependent spectrophotometry in presence of 150 mM K+ ions; format: nucleic-acid assay; details: Salmonidae
Summary of the method: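 Salmon testes duplex DNA at 30 μM base pair with ligand at 15 μM. Buffer 10 mM potassium phosphate pH 7.5 with 132 mM KCl (150 mM K+). DNA preheated at 90 °C for 5 min and cooled slowly over 4 hr. Temperature-dependent absorbance recorded in 1 cm quartz cells.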

[3] = Cytotoxicity against human RPMI8402 cells by MTA assay; format: functional, cell-based; details: RPMI 8402
Summary of the method: (§1)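 MTT microtiter assay. Cells were kept at 37 °C in 5% CO2 in RPMI with 10% heat-inactivated FBS, 2 mM L-glutamine and penicillin/streptomycin. Continuous exposure to a range of drug concentrations for four days, then MTT read-out. Drug-free control included. IC50 from at least two assays, each in six replicate wells.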

[4] = Cytotoxicity against human KBV1 cells expressing MDR1 by MTA assay; format: functional, cell-based; details: KB-V1; summary of the method: as §1
Nucleic Acid [5] = test: Thermal stabilization of human G-quadruplex d[T2G3(T2AG3)3A] DNA assessed as change in transition temperature at 20 uM after 4 hrs by temperature-dependent spectrophotometry in presence of 150 mM K+ ions; format: nucleic-acid assay
Summary of the method: (§2)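 UV melting in 1 cm quartz cells. Sample held 5 μM strand of hTel DNA 24mer or AurA RNA 22mer, with ligand at 20 μM. Buffer 10 mM potassium phosphate pH 7.5 plus 132 mM KCl (150 mM K+ total). Nucleic acids preheated at 90 °C for 5 min and slowly cooled over 4 hr before use. AurA transition followed at 295 nm.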

[6] = Cytotoxicity against wild type human KB3-1 cells by MTA assay; format: functional, cell-based; details: KB 3-1; summary of the method: as §1
[7] = Cytotoxicity against human KBH5.0 cells expressing efflux transporter BCRP by MTA assay; format: functional, cell-based; details: KBH5.0 cell; summary of the method: as §1
Nucleic Acid [8] = test: Thermal stabilization of r[AG4CG2CUG2UCG2AGUG2C] sequence of quadruplex RNA assessed as change in transition temperature at 20 uM after 4 hrs by temperature-dependent spectrophotometry in presence of 150 mM K+ ions; format: nucleic-acid assay; summary of the method: as §2
MDA-MB-435 [9] = test: Antitumor activity against human MDA-MB-435 cells xenografted in NCR nu/nu mouse assessed as tumor volume at an escalating dose of 25 to 42 mg/kg, ip administered on day 10 post-implantation followed by subsequent dose regimen of 3 times a week on alternative days for 3 weeks measured after 35 days (RVb = > 1350 mm'3); format: functional; details: dose mg/kg 25-42; route intraperitoneal
Summary of the method: (§3)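 Female NCR/NU NU mice, about 9 weeks old. Inoculated sc on the right flank with 1.5×10^6 MDA-MB-435 cells in 0.1 mL RPMI 1640. Groups of seven matched by tumor volume. Given ip 3× weekly on alternate days in escalating weekly doses. Control received 150 μl 10 mM citrate. Tumor volume (l × w^2)/2 measured by microcaliper at least twice weekly. % T/C = treated/control mean volume.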

MDA-MB-435 [10] = test: Antitumor activity against human MDA-MB-435 cells xenografted in NCR nu/nu mouse at an escalating dose of 25 to 42 mg/kg, ip administered on day 10 post-implantation followed by subsequent dose regimen of 3 times a week on alternative days for 3 weeks measured after 35 days relative to control; format: functional; details: dose mg/kg 25-42; route intraperitoneal; summary of the method: as §3
Mus musculus [11] = test: (§4) Toxicity in NCR nu/nu mouse xenografted with human MDA-MB-435 cells assessed as average body weight at an escalating dose of 25 to 42 mg/kg, ip administered on day 10 post-implantation followed by subsequent dose regimen of 3 times a week on alternative days for 3 weeks measured on day 35 (RVb = 24.6 +/- 1.3 g); format: organism-based; design: dose 25-42 mg/kg, route intraperitoneal; details: in vivo, 504 h
Summary of the method: (§5)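 Female NCR/NU NU mice with sc MDA-MB-435 flank xenografts. Seven mice dosed ip 3× weekly on alternate days, escalating weekly from 25 through 32 to 42 mg/kg. Controls received 150 μl 10 mM citrate. Individual body weights taken at least twice weekly. Average ± standard deviation given for days 17, 24, 31 and 35.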

Mus musculus [12] = test: as §4, with “day 31” for “day 35”, “= 23.9” for “= 24.6”, “+/- 1” for “+/- 1.3”; format: organism-based; design: dose 25-42 mg/kg, route intraperitoneal; details: in vivo, 504 h; summary of the method: as §5
Mus musculus [13] = test: as §4, with “day 24” for “day 35”, “= 22.5” for “= 24.6”, “+/- 1.5” for “+/- 1.3”; format: organism-based; design: dose 25-42 mg/kg, route intraperitoneal; details: in vivo, 504 h; summary of the method: as §5
Mus musculus [14] = test: as §4, with “day 17” for “day 35”, “= 22” for “= 24.6”, “+/- 1.8” for “+/- 1.3”; format: organism-based; design: dose 25-42 mg/kg, route intraperitoneal; details: in vivo, 504 h; summary of the method: as §5
MDA-MB-435 [15] = test: Antitumor activity against human MDA-MB-435 cells xenografted in NCR nu/nu mouse at 20 mg/kg, ip administered 3 times a week for 4 weeks measured after 35 days post-implantation relative to control; format: functional; details: route intraperitoneal
Summary of the method: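 Female NCR/NU NU mice bearing sc flank MDA-MB-435 xenografts (1.5×10^6 cells), groups matched by tumor volume. Eight mice dosed ip at 20 mg/kg, 3× weekly for four weeks from day 0. Tumor volume (l × w^2)/2 measured by caliper at least twice weekly. % T/C = average treated volume over citrate-control volume.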

Mus musculus [16] = test: Toxicity in NCR nu/nu mouse xenografted with human MDA-MB-435 cells assessed as average body weight at 20 mg/kg, ip administered 3 times a week for 4 weeks measured on day 31 (RVb = 23.9 +/- 1 g); format: organism-based; design: dose 20 mg/kg, route intraperitoneal; details: in vivo, 672 h
MIA PaCa-2 = test: Cytotoxicity against human MIAPaCa2 cells; format: functional, cell-based

Structure (SMILES) | IC50 [3] [nM] | IC50 [4] [µM] | IC50 [6] [nM] | IC50 [7] [µM] | also measured
O=C1NCc2cccc(c2)CNC(=O)c2coc(n2)-c2csc(n2)-c2cccc(n2)-c2nc(cs2)-c2nc1co2 | > 10000 | > 10 | > 10000 | > 10 | deltaT (Nucleic Acid [1]): 0 °C; deltaT (Nucleic Acid [2]): 0 °C; deltaT (Nucleic Acid [5]): 0 °C
O=C1NCc2cccc(c2)CNC(=O)c2coc(n2)-c2coc(n2)-c2cc(Br)cc(n2)-c2nc(co2)-c2nc1co2 | 300 | 2 | 150 | 1 | –
O=C1NCc2cccc(c2)CNC(=O)c2coc(n2)-c2coc(n2)-c2cc(OCCCN3C(=O)c4ccccc4C3=O)cc(n2)-c2nc(co2)-c2nc1co2 | 4500 | > 10 | 400 | > 10 | –
CN(C)CCc1cc2cc(c1)CNC(=O)c1coc(n1)-c1coc(n1)-c1cccc(n1)-c1nc(co1)-c1nc(co1)C(=O)NC2 | 180 | > 10 | 40 | 0.55 | deltaT (Nucleic Acid [8]): 37 °C; Activity (MDA-MB-435 [9]): <400 mm3; T/C (MDA-MB-435 [10]): 27.7%; deltaT (Nucleic Acid [1]): 0.5 °C; Activity (Mus musculus [11]): 21.2 g; deltaT (Nucleic Acid [2]): 0 °C; Activity (Mus musculus [12]): 20.9 g; Activity (Mus musculus [13]): 20.2 g; deltaT (Nucleic Acid [5]): 20.5 °C; Activity (Mus musculus [14]): 19.7 g
O=C1NCCNCCNC(=O)c2coc(n2)-c2coc(n2)-c2cccc(n2)-c2nc(co2)-c2nc1co2 | > 10000 | > 10 | 4000 | > 10 | –
O=C1NCc2cccc(c2)CNC(=O)c2coc(n2)-c2csc(n2)-c2cccc(n2)-c2nc(co2)-c2nc1co2 | 1000 | > 10 | 260 | > 10 | –
CCc1c2c(nc3ccc(OC(=O)N4CCC(N5CCCCC5)CC4)cc13)-c1cc3c(c(=O)n1C2)COC(=O)[C@]3(O)CC [IRINOTECAN] | – | – | – | – | T/C (MDA-MB-435 [15]): 6.1%; Activity (Mus musculus [16]): 18.4 g
O=C(NCCc1cc2cc(c1)CNC(=O)c1coc(n1)-c1coc(n1)-c1cc(Br)cc(n1)-c1nc(co1)-c1nc(co1)C(=O)NC2)OCc1ccccc1 | 1000 | > 10 | 600 | > 10 | –
O=C(NCCc1cc2cc(c1)CNC(=O)c1coc(n1)-c1coc(n1)-c1cccc(n1)-c1nc(co1)-c1nc(co1)C(=O)NC2)OCc1ccccc1 | 120 | > 10 | 120 | > 10 | –
NCCCOc1cc2nc(c1)-c1nc(co1)-c1nc(co1)C(=O)NCc1cccc(c1)CNC(=O)c1coc(n1)-c1coc-2n1 | 5000 | > 10 | 3000 | > 10 | –
O=C1NCc2cccc(n2)CNC(=O)c2coc(n2)-c2coc(n2)-c2cccc(n2)-c2nc(co2)-c2nc1co2 | > 5000 | > 5 | > 5000 | > 5 | –
O=C1NCc2cc(Br)cc(c2)CNC(=O)c2coc(n2)-c2coc(n2)-c2cc(Br)cc(n2)-c2nc(co2)-c2nc1co2 | > 10000 | > 10 | > 10000 | > 10 | –
O=C1NCc2cc(Br)cc(c2)CNC(=O)c2coc(n2)-c2coc(n2)-c2cccc(n2)-c2nc(co2)-c2nc1co2 | 300 | > 10 | 60 | 1 | –
O=C(NCCc1cc2cc(c1)CNC(=O)c1coc(n1)-c1coc(n1)-c1cc(OCCCN3C(=O)c4ccccc4C3=O)cc(n1)-c1nc(co1)-c1nc(co1)C(=O)NC2)OCc1ccccc1 | > 10000 | > 10 | > 10000 | > 10 | –
O=C1NCc2cccc(c2)CNC(=O)c2coc(n2)-c2coc(n2)-c2cccc(n2)-c2nc(co2)-c2nc1co2 | 1050 | 4.5 | 1200 | 1.5 | deltaT (Nucleic Acid [1]): 0 °C; deltaT (Nucleic Acid [2]): 0 °C; deltaT (Nucleic Acid [5]): 7.5 °C
CC(C)[C@@H]1NC(=O)c2coc(n2)-c2coc(n2)-c2coc(n2)[C@H](C(C)C)NC(=O)c2coc(n2)-c2coc(n2)-c2coc1n2 [HEXAOXAZOLE DIVALINE] | 600 | 8.5 | 400 | 0.5 | IC50 (MIA PaCa-2): 500 nM
O=C1NCc2cc(CCNC(=O)C(F)(F)F)cc(c2)CNC(=O)c2coc(n2)-c2coc(n2)-c2cccc(n2)-c2nc(co2)-c2nc1co2 | 170 | > 10 | 70 | > 10 | –
NCCc1cc2cc(c1)CNC(=O)c1coc(n1)-c1coc(n1)-c1cccc(n1)-c1nc(co1)-c1nc(co1)C(=O)NC2 | 90 | > 10 | 30 | 0.14 | deltaT (Nucleic Acid [1]): 0.5 °C; deltaT (Nucleic Acid [2]): 0 °C; deltaT (Nucleic Acid [5]): 21 °C
O=C1NCc2cc(Br)cc(c2)CNC(=O)c2coc(n2)-c2coc(n2)-c2cc(OCCCN3C(=O)c4ccccc4C3=O)cc(n2)-c2nc(co2)-c2nc1co2 | 1000 | > 10 | 1000 | > 10 | –
